Values belong to the compound of their own block, whether it stands above or below them.
What was measured:
[1] = target: T1, Monocarboxylate transporter 1 (Rattus norvegicus, UniProt P53987); experiment: Inhibition of MCT1 in rat brain endothelial 4 cells assessed as L-[14C]-Lactate Uptake after 15 mins by scintillation spectrometric analysis; type: cell-based
T1 sequence (P53987 whole entry): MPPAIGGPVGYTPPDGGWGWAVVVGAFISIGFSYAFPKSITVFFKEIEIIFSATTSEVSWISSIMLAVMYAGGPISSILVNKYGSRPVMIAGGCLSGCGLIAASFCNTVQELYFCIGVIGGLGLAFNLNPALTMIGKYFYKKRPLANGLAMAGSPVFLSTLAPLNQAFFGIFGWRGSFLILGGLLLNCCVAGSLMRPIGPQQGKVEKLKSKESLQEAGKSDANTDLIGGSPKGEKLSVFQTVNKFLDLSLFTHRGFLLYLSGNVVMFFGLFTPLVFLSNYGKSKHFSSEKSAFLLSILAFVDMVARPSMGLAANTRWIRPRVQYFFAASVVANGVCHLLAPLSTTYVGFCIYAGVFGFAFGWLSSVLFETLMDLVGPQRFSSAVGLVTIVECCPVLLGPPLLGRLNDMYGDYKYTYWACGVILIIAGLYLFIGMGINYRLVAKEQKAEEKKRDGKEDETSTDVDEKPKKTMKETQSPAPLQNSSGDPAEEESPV

[2] = Cytotoxicity against mouse GL261 cells expressing luc2 assessed as reduction in cell viability after 72 hrs by MTT assay; type: functional, cell-based; conditions: GL261, 72 h
Procedure, shortened: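 GL261-luc2 cells grown in DMEM, 10% FBS, 50 μg/mL geneticin, penicillin-streptomycin; 5 × 10^3 cells/well, 24 h at 37 °C, 5% CO2, then compound in replicate for 72 h.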

MDA-MB-231 [3] = experiment: Cytotoxicity against human MDA-MB-231 cells expressing luc2 assessed as reduction in cell viability after 72 hrs by MTT assay; type: functional, cell-based; conditions: MDA-MB-231, 72 h
Procedure, shortened: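 MDA-MB-231 cells grown in DMEM, 10% FBS, penicillin-streptomycin; 5 × 10^3 cells/well, 24 h at 37 °C, 5% CO2, then compound in replicate for 72 h.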

[4] = Permeability across apical side at pH 6.5 to basolateral side at pH 7.4 in human Caco2 cells assessed as compound recovery at 10 uM; type: ADME, cell-based; conditions: caco-2, pH 6.5, 10 µM
[5] = Permeability across basolateral side at pH 6.5 to apical side at pH 7.4 in human Caco2 cells assessed as compound recovery at 10 uM; type: ADME, cell-based; conditions: caco-2, pH 6.5, 10 µM
[6] = Efflux ratio of permeability from basolateral to apical side over apical to basolateral side in human Caco2 cells; type: ADME, cell-based; conditions: caco-2
Mus musculus [7] = experiment: Toxicity in CD-1 mouse assessed as change in body weight at 20 mg/kg, ip qd; type: organism-based; conditions: in vivo
Procedure, shortened: (§1)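 Healthy CD-1 mice were dosed once daily, either 20 mg/kg ip or 100 mg/kg by oral gavage. Control mice received vehicle (10% DMSO in saline). Animals were monitored for mortality, body weight change and apparent side effects, compared with the vehicle group. The study was conducted by GenScript under an approved IACUC protocol.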

Mus musculus [8] = experiment: Toxicity in CD-1 mouse assessed as change in body weight at 100 mg/kg, administered via oral gavage qd; type: organism-based; conditions: in vivo; procedure, shortened: as §1
Mus musculus [9] = experiment: Toxicity in CD-1 mouse assessed as visible toxic effects at 20 mg/kg, ip qd; type: organism-based; conditions: in vivo; procedure, shortened: as §1
Mus musculus [10] = experiment: Toxicity in CD-1 mouse assessed as visible toxic effects at 100 mg/kg, administered via oral gavage qd; type: organism-based; conditions: in vivo; procedure, shortened: as §1
Mus musculus [11] = experiment: Toxicity in CD-1 mouse assessed as mortality at 20 mg/kg, ip qd; type: organism-based; conditions: in vivo; procedure, shortened: as §1
Mus musculus [12] = experiment: Toxicity in CD-1 mouse assessed as mortality at 100 mg/kg, administered via oral gavage qd; type: organism-based; conditions: in vivo; procedure, shortened: as §1
[13] = Antitumor activity against MCT1 expressing mouse GL261 cells coexpressing luc2 syngrafted in C57BL/6 mouse assessed as tumor growth inhibition at 20 mg/kg, ip qd; type: functional; conditions: C57BL/6, GL261, ip, read-out: TGI
Procedure, shortened: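 GL261-luc2 cells (5 × 10^6) in 1:1 matrigel-PBS injected into right flank of C57BL/6 mice (male and female); randomized, n = 6; dosing began at tumor volume 200 mm3; vehicle 10% DMSO in saline. Caliper measurement every 2–3 days, V = ab²/2. At study end tumors excised and weighed; % inhibition = [(C − T)/C] × 100 on mean tumor weights. Mann-Whitney test.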

MDA-MB-231 [14] = experiment: Antitumor activity against MCT4 expressing human MDA-MB-231 cells coexpressing luciferase xenografted in SCID mouse assessed as tumor growth inhibition at 20 mg/kg, ip qd measured on day 19; type: functional; conditions: MDA-MB-231, ip, 456 h, read-out: TGI
Procedure, shortened: (§2)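 Female SCID mice, right flank injected with 10 × 10^6 MDA-MB-231 cells in 1:1 matrigel-PBS; randomized, n = 6; dosing started at mean tumor volume ~100 mm3; vehicle 10% DMSO in saline. Study ended day 19; tumors excised and weighed; % inhibition = [(C − T)/C] × 100 from mean tumor weights versus vehicle. Mann-Whitney test.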

MDA-MB-231 [15] = experiment: Antitumor activity against MCT4 expressing human MDA-MB-231 cells coexpressing luciferase xenografted in SCID mouse assessed as tumor growth inhibition at 100 mg/kg, administered via oral gavage qd measured on day 19; type: functional; conditions: MDA-MB-231, po, 456 h, read-out: TGI; procedure, shortened: as §2
MDA-MB-231 [16] = experiment: Antitumor activity against MCT4 expressing human MDA-MB-231 cells coexpressing luciferase xenografted in SCID mouse assessed as tumor growth inhibition at 0.5 mg/kg, ip for 5 days per week measured on day 19; type: functional; conditions: MDA-MB-231, ip, read-out: TGI; procedure, shortened: as §2

SMILES: O=C(O)c1cc2ccc(N3CCCC3)cc2oc1=O
IC50 [1]: 380 nM
IC50 [2]: > 250 µM
IC50 (MDA-MB-231 [3]): > 250 µM

SMILES: CCCN(CCC)c1ccc2cc(C(=O)O)c(=O)oc2c1
IC50 [1]: 450 nM
IC50 [2]: > 250 µM
IC50 (MDA-MB-231 [3]): > 250 µM

SMILES: O=C(O)c1cc2ccc(N(Cc3ccccc3)Cc3ccccc3)cc2oc1=O
IC50 [1]: 90 nM
IC50 [2]: > 250 µM
IC50 (MDA-MB-231 [3]): 240 µM
Drug recovery [4]: 34%
Drug recovery [5]: 55%
Ratio [6]: 0.2
Activity (Mus musculus [7]): Non-toxic
Activity (Mus musculus [8]): Non-toxic
Activity (Mus musculus [9]): Non-toxic
Activity (Mus musculus [10]): Non-toxic
Activity (Mus musculus [11]): Non-toxic
Activity (Mus musculus [12]): Non-toxic
inhibition in vivo at 20 mg/kg [13]: 77%
inhibition in vivo at 20 mg/kg (MDA-MB-231 [14]): 10%
inhibition in vivo at 100 mg/kg (MDA-MB-231 [15]): 13%

SMILES: COc1cc2c(c(OC)c1OC)-c1ccc(OC)c(=O)cc1[C@@H](NC(C)=O)CC2 [COLCHICINE]
Drug recovery [4]: 75%

SMILES: COc1cccc2c1C(=O)c1c(O)c3c(c(O)c1C2=O)C[C@@](O)(C(=O)CO)C[C@@H]3O[C@H]1C[C@H](N)[C@H](O)[C@H](C)O1 [DOXORUBICIN]
inhibition in vivo at 0.5 mg/kg (MDA-MB-231 [16]): 50%

SMILES: Cn1nnc2c(C(N)=O)ncn2c1=O [TEMOZOLOMIDE]
inhibition in vivo at 20 mg/kg [13]: 81%

Continued, in another order:

IC50 [1]: 210 nM
SMILES: C#CCN(CC#C)c1ccc2cc(C(=O)O)c(=O)oc2c1
IC50 [2]: > 250 µM
IC50 (MDA-MB-231 [3]): > 250 µM

IC50 [1]: 170 nM
SMILES: C=CCN(CC=C)c1ccc2cc(C(=O)O)c(=O)oc2c1
IC50 [2]: > 250 µM
IC50 (MDA-MB-231 [3]): > 250 µM

Drug recovery [4]: 66%
Drug recovery [5]: 72%
SMILES: CC(CCc1ccccc1)NCC(O)c1ccc(O)c(C(N)=O)c1 (stereo not given) [LABETALOL]

Drug recovery [4]: 67%
Drug recovery [5]: 80%
SMILES: CC(C)NCC(O)COc1cccc2ccccc12 (stereo not given) [PROPRANOLOL]

Drug recovery [5]: 85%
SMILES: CNC(=C[N+](=O)[O-])NCCSCc1ccc(CN(C)C)o1 [RANITIDINE]

From ChEMBL document CHEMBL3813630, “Coumarin carboxylic acids as monocarboxylate transporter 1 inhibitors: In vitro and in vivo studies as potential anticancer agents” (Bioorg Med Chem Lett, 2016)
